Experimental data: ChEMBL document CHEMBL4371070, “Design, synthesis of novel purin-6-one derivatives as phosphodiesterase 2 (PDE2) inhibitors: The neuroprotective and anxiolytic-like effects” (Bioorg Med Chem Lett, 2019)
The source made the active and inactive calls. The calls are words filed in the database; no cut-off is given here.

How the values were obtained:
[1] = target: cGMP-dependent 3',5'-cyclic phosphodiesterase (Homo sapiens, UniProt O00408); assay: Inhibition of PDE2 (unknown origin) using [3H]cAMP or [3H]cGMP as substrate measured after 30 mins by liquid scintillation counting method
Mus musculus [2] = assay: Anxiolytic activity in ICR mouse model of chronic stress-induced cognitive impairment assessed as increase in time spent in open arms at 2 mg/kg, ip measured for 5 mins test period by elevated plus maze test; type: functional, organism-based
Mus musculus [3] = species: Mus musculus; assay: Inhibition of PDE2 in mouse HT22 cells assessed as suppression of corticosterone-induced decrease in cAMP level at 1 uM after 24 hrs by ELISA; type: cell-based
In short: (§1)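 Corticosterone at 100 μM applied to HT-22 cells for 30 min, followed by compound for 24 h. Intracellular cGMP and cAMP levels measured. Mean ± SEM, n = 6; compared with vehicle-treated corticosterone group.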

Mus musculus [4] = assay: Anxiolytic activity in ICR mouse model of chronic stress-induced cognitive impairment assessed as increase in time spent in open arms at 0.5 mg/kg, ip measured for 5 mins test period by elevated plus maze test; type: functional, organism-based
In short: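 Chronically stressed mice given the reference drug at 0.5 mg/kg i.p., then tested in the elevated plus-maze for open-arm measures. Mean ± SEM, n = 6, versus vehicle-treated stressed group.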

Mus musculus [5] = species: Mus musculus; assay: Inhibition of PDE2 in mouse HT22 cells assessed as suppression of corticosterone-induced decrease in cGMP level at 1 uM after 24 hrs by ELISA; type: cell-based; in short: as §1
Phosphodiesterase 4 = Phosphodiesterase 4 (Homo sapiens, UniProt P27815+Q08499+Q07343+Q08493); assay: Inhibition of PDE4 (unknown origin) using [3H]cAMP or [3H]cGMP as substrate measured after 30 mins by liquid scintillation counting method; type: protein assay
[6] = Tmax in ICR mouse at 2 mg/kg, po by LC-MS/MS analysis; type: ADME, organism-based; conditions: in vivo
[7] = Half life in ICR mouse at 2 mg/kg, po by LC-MS/MS analysis; type: ADME, organism-based; conditions: in vivo
[8] = Cmax in ICR mouse at 2 mg/kg, po by LC-MS/MS analysis; type: ADME, organism-based; design: dose 2 mg/kg, route oral; conditions: in vivo
[9] = Toxicity in ICR mouse assessed as effect on locomotory activity at 0.5 to 2 mg/kg, ig administered as single dose via gavage measured for 10 mins; type: organism-based; conditions: in vivo, po
In short: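 Locomotor activity test in chronically stressed mice; locomotion counts recorded 10 minutes after a single oral treatment. Mean ± SEM, n = 6.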

[10] = target: High affinity cGMP-specific 3',5'-cyclic phosphodiesterase 9A (Homo sapiens, UniProt O76083); assay: Inhibition of PDE9 (unknown origin) using [3H]cAMP or [3H]cGMP as substrate measured after 30 mins by liquid scintillation counting method
Phosphodiesterase 1 = Phosphodiesterase 1 (Homo sapiens, UniProt P54750+Q01064+Q14123); assay: Inhibition of PDE1 (unknown origin) using [3H]cAMP or [3H]cGMP as substrate measured after 30 mins by liquid scintillation counting method; type: protein assay
[11] = target: cAMP and cAMP-inhibited cGMP 3',5'-cyclic phosphodiesterase 10A (Homo sapiens, UniProt Q9Y233); assay: Inhibition of PDE10 (unknown origin) using [3H]cAMP or [3H]cGMP as substrate measured after 30 mins by liquid scintillation counting method
[12] = AUC (0 to infinity) in ICR mouse at 2 mg/kg, po by LC-MS/MS analysis; type: ADME, organism-based; design: dose 2 mg/kg, time infinity, route oral; conditions: in vivo
[13] = Ratio of drug level in ICR mouse brain to plasma at 2 mg/kg, po measured after 0.5 hrs by LC-MS/MS analysis; type: ADME, organism-based; conditions: brain and plasma, read-out: BPR
In short: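 Oral dose of 2 mg/kg in mice. Brain and plasma drug levels taken at 0.5 h after oral administration, and expressed as brain-to-plasma ratio.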

[14] = target: cGMP-specific 3',5'-cyclic phosphodiesterase (Homo sapiens, UniProt O76074); assay: Inhibition of PDE5 (unknown origin) using [3H]cAMP or [3H]cGMP as substrate measured after 30 mins by liquid scintillation counting method

Chain of cGMP-dependent 3',5'-cyclic phosphodiesterase (O00408 whole entry): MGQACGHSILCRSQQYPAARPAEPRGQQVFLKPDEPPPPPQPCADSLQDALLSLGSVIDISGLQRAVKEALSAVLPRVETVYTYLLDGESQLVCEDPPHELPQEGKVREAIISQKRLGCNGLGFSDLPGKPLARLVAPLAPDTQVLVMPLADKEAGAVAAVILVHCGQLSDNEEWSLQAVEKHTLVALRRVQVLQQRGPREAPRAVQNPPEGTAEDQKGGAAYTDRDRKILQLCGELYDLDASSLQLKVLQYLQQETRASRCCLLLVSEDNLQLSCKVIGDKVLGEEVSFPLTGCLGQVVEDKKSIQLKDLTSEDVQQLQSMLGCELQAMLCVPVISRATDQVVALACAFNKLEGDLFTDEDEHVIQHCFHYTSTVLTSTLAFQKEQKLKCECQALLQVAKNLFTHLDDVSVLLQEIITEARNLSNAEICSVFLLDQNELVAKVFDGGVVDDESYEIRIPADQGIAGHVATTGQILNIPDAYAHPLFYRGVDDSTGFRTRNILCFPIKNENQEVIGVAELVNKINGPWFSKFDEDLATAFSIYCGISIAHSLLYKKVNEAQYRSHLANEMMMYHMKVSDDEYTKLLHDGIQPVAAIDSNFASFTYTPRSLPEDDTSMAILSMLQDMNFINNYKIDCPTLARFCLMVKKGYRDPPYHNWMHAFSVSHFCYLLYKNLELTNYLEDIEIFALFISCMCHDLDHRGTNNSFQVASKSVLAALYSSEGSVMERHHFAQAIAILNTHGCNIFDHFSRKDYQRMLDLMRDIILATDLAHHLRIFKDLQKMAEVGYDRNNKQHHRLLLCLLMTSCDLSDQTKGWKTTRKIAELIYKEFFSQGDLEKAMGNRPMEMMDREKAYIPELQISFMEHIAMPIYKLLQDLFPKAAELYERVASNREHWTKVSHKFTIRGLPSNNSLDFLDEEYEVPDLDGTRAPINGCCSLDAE
Chain of cAMP and cAMP-inhibited cGMP 3',5'-cyclic phosphodiesterase 10A (Q9Y233 whole entry): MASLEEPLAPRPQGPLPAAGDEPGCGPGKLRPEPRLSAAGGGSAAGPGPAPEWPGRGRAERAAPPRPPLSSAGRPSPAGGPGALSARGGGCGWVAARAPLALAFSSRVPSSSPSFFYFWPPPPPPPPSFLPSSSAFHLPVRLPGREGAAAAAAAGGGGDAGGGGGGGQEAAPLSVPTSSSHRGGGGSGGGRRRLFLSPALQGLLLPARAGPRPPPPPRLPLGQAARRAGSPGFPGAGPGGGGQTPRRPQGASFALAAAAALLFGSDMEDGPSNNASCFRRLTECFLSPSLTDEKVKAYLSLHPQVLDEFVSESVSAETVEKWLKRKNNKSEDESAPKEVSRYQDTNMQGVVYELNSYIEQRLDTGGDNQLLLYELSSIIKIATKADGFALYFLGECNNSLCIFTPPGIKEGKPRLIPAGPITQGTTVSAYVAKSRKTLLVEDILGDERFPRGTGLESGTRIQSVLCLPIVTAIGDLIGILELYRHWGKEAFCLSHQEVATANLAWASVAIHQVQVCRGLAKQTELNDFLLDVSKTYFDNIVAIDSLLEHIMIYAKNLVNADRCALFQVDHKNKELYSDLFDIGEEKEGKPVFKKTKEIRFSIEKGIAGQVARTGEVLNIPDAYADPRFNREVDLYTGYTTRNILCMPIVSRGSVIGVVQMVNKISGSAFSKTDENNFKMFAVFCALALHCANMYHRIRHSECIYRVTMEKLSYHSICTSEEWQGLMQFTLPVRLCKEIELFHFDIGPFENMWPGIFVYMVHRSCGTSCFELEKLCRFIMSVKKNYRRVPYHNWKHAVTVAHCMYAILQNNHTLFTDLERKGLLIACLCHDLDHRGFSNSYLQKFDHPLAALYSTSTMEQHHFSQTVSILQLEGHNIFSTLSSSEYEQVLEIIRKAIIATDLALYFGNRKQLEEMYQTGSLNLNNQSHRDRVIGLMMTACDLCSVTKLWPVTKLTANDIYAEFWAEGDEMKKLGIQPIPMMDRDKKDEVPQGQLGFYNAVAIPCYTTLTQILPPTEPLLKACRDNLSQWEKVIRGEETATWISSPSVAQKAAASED
Chain of High affinity cGMP-specific 3',5'-cyclic phosphodiesterase 9A (O76083 whole entry): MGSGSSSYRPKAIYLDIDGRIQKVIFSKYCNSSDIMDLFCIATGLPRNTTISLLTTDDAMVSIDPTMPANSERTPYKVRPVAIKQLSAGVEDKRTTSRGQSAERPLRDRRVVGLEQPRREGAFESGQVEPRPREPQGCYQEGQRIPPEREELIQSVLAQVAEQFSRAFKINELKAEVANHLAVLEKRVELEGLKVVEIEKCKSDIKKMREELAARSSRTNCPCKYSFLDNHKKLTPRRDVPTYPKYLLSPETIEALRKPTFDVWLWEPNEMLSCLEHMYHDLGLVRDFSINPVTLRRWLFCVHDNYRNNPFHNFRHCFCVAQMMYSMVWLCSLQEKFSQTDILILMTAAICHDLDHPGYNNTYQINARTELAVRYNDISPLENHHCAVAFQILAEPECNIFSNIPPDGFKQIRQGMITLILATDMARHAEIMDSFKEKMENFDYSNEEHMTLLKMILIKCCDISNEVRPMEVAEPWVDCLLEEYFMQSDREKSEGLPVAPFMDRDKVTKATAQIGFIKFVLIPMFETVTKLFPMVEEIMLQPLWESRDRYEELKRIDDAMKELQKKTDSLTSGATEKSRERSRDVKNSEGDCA

`CC(CCc1ccccc1)n1cnc2c(=O)[nH]c(Cc3ccccc3)nc21` (stereo unspecified) gave an IC50 [1] of 0.31 µM.

For `O=c1[nH]c(Cc2ccccc2)nc2c1ncn2Cc1ccc2ccccc2c1`, the IC50 [1] was 3.99 µM.

With `CN1C(=O)CN=C(c2ccccc2)c2cc(Cl)ccc21` the Activity (Mus musculus [2]) was “Active”.

Work on `O=c1[nH]c(Cc2ccccc2)nc2c1ncn2CCc1ccccc1` yielded an IC50 [1] of 7.27 µM.

Work on `COc1ccc(CCn2cnc3c(=O)[nH]c(Cc4ccccc4)nc32)cc1OC` yielded an IC50 [1] of 40.3 µM.

For `COc1ccc(Cc2nc(O)c3c(C)nc([C@@H](CCCc4ccccc4)[C@@H](C)O)n3n2)cc1OC`, the inhibition (Mus musculus [3]) was “Active”, the Activity (Mus musculus [4]) was “inactive” and the inhibition (Mus musculus [5]) was “Active”.

With `COc1cccc(CCn2cnc3c(=O)[nH]c(Cc4ccccc4)nc32)c1` the IC50 [1] was 11 µM.

In the case of `CCCCn1cnc2c(=O)[nH]c(Cc3ccc(OC)cc3)nc21`, the IC50 [1] is reported as 1.94 µM.

In the case of `CCCCn1cnc2c(=O)[nH]c(Cc3ccc(OCc4ccccc4)cc3)nc21`, the IC50 [1] is reported as 5.46 µM.

In the case of `O=c1[nH]c(Cc2ccccc2)nc2c1ncn2CCc1c[nH]c2ccccc12`, the IC50 [1] is reported as > 50 µM.

`CC(c1cccc2ccccc12)N1C=NC2C(=O)NC(Cc3ccccc3)=NC21` (stereo unspecified) showed an IC50 [1] of 0.57 µM.

Compound `O=c1[nH]c(Cc2ccccc2)nc2c1ncn2CCc1cccs1` has an IC50 [1] of 17 µM.

For `CCCCCCCCn1cnc2c(=O)[nH]c(Cc3ccccc3)nc21`, the IC50 [1] was 4.28 µM.

In the case of `CCCCCCn1cnc2c(=O)[nH]c(Cc3ccccc3)nc21`, the IC50 [1] is reported as 5.94 µM.

`CCCCC(CC)Cn1cnc2c(=O)[nH]c(Cc3ccccc3)nc21` (stereo unspecified) showed an IC50 [1] of 1.24 µM.

In the case of `O=c1[nH]c(Cc2ccc(OCc3ccccc3)cc2)nc2c1ncn2CCc1ccccc1`, the IC50 [1] is reported as 5.8 µM.

With `CCCCCCn1cnc2c(=O)[nH]c(Cc3ccc(OCc4ccccc4)cc3)nc21` the IC50 [1] was 3.91 µM.

In the case of `COc1ccc(CCn2cnc3c(=O)[nH]c(Cc4ccc(OCc5ccccc5)cc4)nc32)cc1OC`, the IC50 [1] is reported as > 50 µM.

For `CCCCCCn1cnc2c(=O)[nH]c(Cc3ccc(OC)cc3)nc21`, the IC50 [1] was 3.79 µM.

For `CCCCC(CC)Cn1cnc2c(=O)[nH]c(Cc3ccc(OC)cc3)nc21` (stereo unspecified), the IC50 (Phosphodiesterase 4) was > 500 µM, the Tmax [6] was 31.8 min and the half-life [7] was 84 min. The Cmax [8] was 511 ng/mL, the Activity [9] was “Non-Toxic” and the IC50 [10] was 32.3 µM. For the same compound, the IC50 (Phosphodiesterase 1) was > 500 µM, the IC50 [11] was > 500 µM and the AUC(0-inf) [12] was 646 ng·h/mL. The Kp at 0.5 h [13] was 0.56, the IC50 [14] was > 500 µM and the IC50 [1] was 0.081 µM.

`CCCCn1cnc2c(=O)[nH]c(Cc3ccccc3)nc21` gave an IC50 [1] of 4.32 µM.

With `CCCCCCCCn1cnc2c(=O)[nH]c(Cc3ccc(OCc4ccccc4)cc3)nc21` the IC50 [1] was 2.63 µM.

With `CCCCC(CC)Cn1cnc2c(=O)[nH]c(Cc3ccc(OCc4ccccc4)cc3)nc21` (stereo unspecified) the IC50 (Phosphodiesterase 4) was > 500 µM, the IC50 [10] was 13.9 µM and the IC50 (Phosphodiesterase 1) was > 500 µM. For the same compound, the IC50 [11] was > 500 µM, the IC50 [14] was > 500 µM and the IC50 [1] was 0.072 µM.
